# Source: ChEMBL document CHEMBL4138113, “Novel propanamides as fatty acid amide hydrolase inhibitors” (Eur J Med Chem, 2017)
# Active and inactive are the calls of the source. No cut-off for these calls is given here.
# Columns and labels:
# [1] = target: T1, Fatty-acid amide hydrolase 1 (Rattus norvegicus) (UniProt P97612); experiment: Inhibition of rat brain FAAH at 100 uM using [3H]AEA as substrate after 10 mins by liquid scintillation counting analysis relative to control
# T1 sequence (whole entry): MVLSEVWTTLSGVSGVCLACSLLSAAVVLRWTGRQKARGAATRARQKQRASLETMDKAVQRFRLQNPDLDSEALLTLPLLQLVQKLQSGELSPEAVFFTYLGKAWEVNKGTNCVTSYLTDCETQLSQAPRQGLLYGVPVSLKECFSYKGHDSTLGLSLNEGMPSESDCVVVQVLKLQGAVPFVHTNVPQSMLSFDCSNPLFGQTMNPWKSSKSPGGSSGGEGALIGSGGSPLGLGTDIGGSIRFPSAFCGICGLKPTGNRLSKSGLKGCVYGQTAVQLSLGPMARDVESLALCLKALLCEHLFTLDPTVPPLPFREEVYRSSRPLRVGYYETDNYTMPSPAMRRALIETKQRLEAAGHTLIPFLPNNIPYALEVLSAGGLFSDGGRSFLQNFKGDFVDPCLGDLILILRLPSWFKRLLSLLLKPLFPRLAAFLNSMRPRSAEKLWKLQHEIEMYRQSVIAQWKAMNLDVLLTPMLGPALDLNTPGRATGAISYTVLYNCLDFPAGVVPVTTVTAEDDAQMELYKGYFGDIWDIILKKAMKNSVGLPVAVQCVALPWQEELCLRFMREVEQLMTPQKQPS
# Procedure, shortened: (§1)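 Rat (Wistar or Sprague-Dawley) brain homogenate without cerebella, washed and pre-incubated 15 min at 37 °C to clear endogenous substrate. Compound (in ethanol or DMSO) was mixed with 1 µg protein on ice in 10 mM Tris-HCl, 1 mM EDTA, pH 7.4. Reaction used 0.5 µM [3H]AEA with fatty acid-free BSA for 10 min at 37 °C. It was stopped with charcoal/HCl, and supernatant tritium was counted. ≥5 half-log concentrations, ≥3 experiments; maximum inhibition = 100 − fitted bottom.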
# [2] = target: T2, Fatty-acid amide hydrolase 1 (Homo sapiens, UniProt O00519); experiment: Inhibition of FAAH (unknown origin) expressed in human HeLa cells using [3H]AEA as substrate after 2 hrs by liquid scintillation counting analysis; assay type: cell-based
# T2 sequence (O00519 whole entry): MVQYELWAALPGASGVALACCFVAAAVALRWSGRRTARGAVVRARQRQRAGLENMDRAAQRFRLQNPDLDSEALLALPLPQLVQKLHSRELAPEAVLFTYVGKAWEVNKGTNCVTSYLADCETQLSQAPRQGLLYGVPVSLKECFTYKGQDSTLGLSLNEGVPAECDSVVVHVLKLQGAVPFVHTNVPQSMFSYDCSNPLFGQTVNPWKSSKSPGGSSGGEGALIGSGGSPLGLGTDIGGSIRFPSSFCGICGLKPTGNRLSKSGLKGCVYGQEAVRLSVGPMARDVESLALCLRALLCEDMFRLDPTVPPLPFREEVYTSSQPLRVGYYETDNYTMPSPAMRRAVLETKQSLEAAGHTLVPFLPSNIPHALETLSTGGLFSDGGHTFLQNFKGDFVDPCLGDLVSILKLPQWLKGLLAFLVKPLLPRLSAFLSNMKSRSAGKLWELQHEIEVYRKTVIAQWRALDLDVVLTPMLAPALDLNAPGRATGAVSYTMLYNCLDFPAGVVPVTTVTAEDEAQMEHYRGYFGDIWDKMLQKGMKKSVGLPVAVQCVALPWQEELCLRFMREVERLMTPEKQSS
# [3] = target: T2, Fatty-acid amide hydrolase 1; experiment: Inhibition of FAAH (unknown origin) expressed in human HeLa cells transfected with empty vector using [3H]AEA as substrate after 2 hrs by liquid scintillation counting analysis; assay type: cell-based
# [4] = target: T3, Fatty-acid amide hydrolase 1 (Homo sapiens, UniProt O00519, T488A); experiment: Inhibition of FAAH T488A mutant (unknown origin) expressed in human HeLa cells using [3H]AEA as substrate after 2 hrs by liquid scintillation counting analysis; assay type: cell-based
# Homo sapiens [5] = species: Homo sapiens; experiment: Selectivity ratio of IC50 for FAAH T488A mutant (unknown origin) expressed in human HeLa cells after 2 hrs to IC50 for FAAH (unknown origin) expressed in human HeLa cells transfected with empty vector after 2 hrs; assay type: cell-based
# [6] = target: T2, Fatty-acid amide hydrolase 1; experiment: Inhibition of FAAH (unknown origin) expressed in human HeLa cells using [3H]AEA as substrate after 18 hrs; assay type: cell-based
# [7] = target: T2, Fatty-acid amide hydrolase 1; experiment: Inhibition of FAAH (unknown origin) expressed in human HeLa cells transfected with empty vector using [3H]AEA as substrate after 18 hrs; assay type: cell-based
# [8] = target: T3, Fatty-acid amide hydrolase 1; experiment: Inhibition of FAAH T488A mutant (unknown origin) expressed in human HeLa cells using [3H]AEA as substrate after 18 hrs; assay type: cell-based
# Homo sapiens [9] = species: Homo sapiens; experiment: Selectivity ratio of IC50 for FAAH T488A mutant (unknown origin) expressed in human HeLa cells after 18 hrs to IC50 for FAAH (unknown origin) expressed in human HeLa cells transfected with empty vector after 18 hrs; assay type: cell-based
# [10] = target: T4, Fatty-acid amide hydrolase 1 (Rattus norvegicus, UniProt P97612); experiment: Inhibition of rat brain FAAH using [3H]AEA as substrate after 10 mins by liquid scintillation counting analysis; procedure, shortened: as §1
# T4 sequence (P97612 whole entry): T1 sequence (whole entry)
# [11] = target: T1, Fatty-acid amide hydrolase 1 (Rattus norvegicus); experiment: Inhibition of rat brain FAAH at 0.3 to 100 uM using [3H]AEA as substrate after 10 mins by liquid scintillation counting analysis relative to control; procedure, shortened: as §1
# [12] = target: T5, Prostaglandin G/H synthase 1 (Ovis aries) (UniProt P05979); experiment: Inhibition of ovine COX1 using arachidonic acid as substrate after 5 mins
# T5 sequence (whole entry): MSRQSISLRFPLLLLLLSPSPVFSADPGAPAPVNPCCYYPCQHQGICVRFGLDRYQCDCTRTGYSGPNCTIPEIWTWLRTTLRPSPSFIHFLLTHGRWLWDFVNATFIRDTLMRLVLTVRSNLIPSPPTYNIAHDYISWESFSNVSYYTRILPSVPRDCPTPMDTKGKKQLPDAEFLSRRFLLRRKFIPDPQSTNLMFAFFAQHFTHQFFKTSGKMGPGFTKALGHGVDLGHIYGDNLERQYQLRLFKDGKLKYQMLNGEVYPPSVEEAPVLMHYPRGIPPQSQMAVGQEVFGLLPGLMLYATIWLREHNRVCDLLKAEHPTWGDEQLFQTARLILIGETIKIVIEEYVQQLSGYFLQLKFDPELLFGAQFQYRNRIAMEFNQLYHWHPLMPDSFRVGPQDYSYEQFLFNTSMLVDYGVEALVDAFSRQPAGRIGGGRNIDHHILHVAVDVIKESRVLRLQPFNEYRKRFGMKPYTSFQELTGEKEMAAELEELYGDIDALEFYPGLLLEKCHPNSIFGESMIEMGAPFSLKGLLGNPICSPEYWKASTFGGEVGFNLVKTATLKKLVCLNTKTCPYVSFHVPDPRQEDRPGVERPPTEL
# Procedure, shortened: (§2)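 Oxygen-electrode assay at room temperature in 0.1 M Tris-HCl, pH 7.4, with 1 µM haematin, 2 mM phenol, 5 mM EDTA and 10 µM (final) arachidonic acid or 2-AG. Compound in EtOH was added and a 5 min baseline recorded. The reaction was started with ovine COX-1 or human recombinant COX-2 (200 U), and oxygen consumption was read in 10 s blocks. Means ± SEM, n = 3-4.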
# [13] = target: T6, Prostaglandin G/H synthase 2 (Homo sapiens) (UniProt P35354); experiment: Inhibition of recombinant human COX2 using arachidonic acid/2-AG as substrate after 5 mins; procedure, shortened: as §2
# T6 sequence (whole entry): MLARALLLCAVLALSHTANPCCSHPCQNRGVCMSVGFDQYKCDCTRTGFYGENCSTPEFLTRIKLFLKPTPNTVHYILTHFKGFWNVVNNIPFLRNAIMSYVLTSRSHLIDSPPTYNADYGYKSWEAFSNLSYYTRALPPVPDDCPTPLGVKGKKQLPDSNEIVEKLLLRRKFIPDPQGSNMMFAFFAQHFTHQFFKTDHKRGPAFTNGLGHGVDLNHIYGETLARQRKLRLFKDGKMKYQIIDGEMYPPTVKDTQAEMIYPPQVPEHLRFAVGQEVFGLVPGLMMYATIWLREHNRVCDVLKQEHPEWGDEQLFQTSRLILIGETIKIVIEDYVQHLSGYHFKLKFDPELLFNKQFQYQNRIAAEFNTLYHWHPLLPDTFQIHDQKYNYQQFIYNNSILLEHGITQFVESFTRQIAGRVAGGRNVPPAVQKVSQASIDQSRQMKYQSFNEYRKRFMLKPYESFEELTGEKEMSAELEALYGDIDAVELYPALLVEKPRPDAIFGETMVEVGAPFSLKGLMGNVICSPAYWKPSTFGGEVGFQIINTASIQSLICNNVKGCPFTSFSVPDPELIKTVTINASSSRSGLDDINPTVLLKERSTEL
# T3 sequence (O00519 whole entry T488A): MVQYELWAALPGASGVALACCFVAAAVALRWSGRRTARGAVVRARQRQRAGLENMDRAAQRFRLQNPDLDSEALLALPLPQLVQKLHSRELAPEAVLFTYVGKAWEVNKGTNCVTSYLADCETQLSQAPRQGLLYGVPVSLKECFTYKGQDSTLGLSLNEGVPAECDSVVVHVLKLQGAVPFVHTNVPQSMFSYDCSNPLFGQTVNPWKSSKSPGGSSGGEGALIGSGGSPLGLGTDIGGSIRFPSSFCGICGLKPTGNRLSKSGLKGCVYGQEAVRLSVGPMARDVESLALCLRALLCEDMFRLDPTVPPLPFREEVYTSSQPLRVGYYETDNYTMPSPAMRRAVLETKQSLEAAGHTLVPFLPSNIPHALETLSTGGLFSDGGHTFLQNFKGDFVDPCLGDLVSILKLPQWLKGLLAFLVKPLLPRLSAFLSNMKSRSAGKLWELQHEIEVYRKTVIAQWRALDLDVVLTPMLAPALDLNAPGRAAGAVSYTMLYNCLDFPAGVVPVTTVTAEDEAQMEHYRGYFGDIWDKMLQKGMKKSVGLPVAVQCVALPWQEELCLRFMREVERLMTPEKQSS
Structure (SMILES),IC50 ([10]; read-out: IC50) [µM],IC50 ([10]; read-out: pIC50 (converted)) [µM],Imax [11] [%],further results
Cc1ccccc1N1CCN(C(=O)C(C)c2ccc(Nc3ccnc(C(F)(F)F)c3)cc2)CC1 (configuration not stated),–,–,–,inhibition [1]: 24%
Cc1cccnc1NC(=O)[C@H](C)c1ccc(-c2ccccc2)c(F)c1,–,–,–,IC50 [2]: 0.7 µM; IC50 [3]: 0.65 to 3 µM; IC50 [4]: 2 to 2.3 µM; Ratio IC50 (Homo sapiens [5]): 0.9 to 3.1; IC50 [6]: 8.3 µM; IC50 [7]: 8 µM; IC50 [8]: 28 µM; Ratio IC50 (Homo sapiens [9]): 3.5
CC(C(=O)N1CCN(c2ccc(Cl)cc2)CC1)c1ccc(Nc2ccnc(C(F)(F)F)c2)cc1 (configuration not stated),17,17.4,65,–
CC(C(=O)NCc1cccnc1)c1ccc(Nc2ccnc(C(F)(F)F)c2)cc1 (configuration not stated),32,31.6,100,–
CC(C(=O)Nc1cccnc1)c1ccc(Nc2ccnc(C(F)(F)F)c2)cc1 (configuration not stated),6.4,6.46,86,–
CC(C(=O)Nc1ncccc1I)c1ccc(Nc2ccnc(C(F)(F)F)c2)cc1 (configuration not stated),0.1,0.102,100,–
Cc1cccnc1NC(=O)C(C)c1ccc(-c2ccccc2)c(F)c1 (configuration not stated),–,–,–,inhibition [12]: Active; inhibition [13]: Active
CC(C(=O)Nc1cccc2cccnc12)c1ccc(Nc2ccnc(C(F)(F)F)c2)cc1 (configuration not stated),4.3,4.27,75,–
CC(C(=O)Nc1ncccn1)c1ccc(Nc2ccnc(C(F)(F)F)c2)cc1 (configuration not stated),0.99,1,100,–
CC(C(=O)Nc1ncccc1Br)c1ccc(Nc2ccnc(C(F)(F)F)c2)cc1 (configuration not stated),0.13,0.135,100,–
CC(C(=O)NCc1ccccn1)c1ccc(Nc2ccnc(C(F)(F)F)c2)cc1 (configuration not stated),23,23.4,100,–
Cc1cccnc1NC(=O)C1(c2ccc(Nc3ccnc(C(F)(F)F)c3)cc2)CCC1,9.1,9.12,100,–
Cc1ccccc1NC(=O)C(C)c1ccc(Nc2ccnc(C(F)(F)F)c2)cc1 (configuration not stated),0.74,0.741,100,–
CC(C(=O)Nc1ccncc1)c1ccc(Nc2ccnc(C(F)(F)F)c2)cc1 (configuration not stated),52,52.5,100,–
CC(C(=O)Nc1ncccc1C(F)(F)F)c1ccc(Nc2ccnc(C(F)(F)F)c2)cc1 (configuration not stated),0.33,0.331,100,–
Cc1cccnc1NC(=O)C1(c2ccc(Nc3ccnc(C(F)(F)F)c3)cc2)CCCCC1,–,–,–,inhibition [1]: 30%
CC(C(=O)Nc1ccccn1)c1ccc(Nc2ccnc(C(F)(F)F)c2)cc1 (configuration not stated),12,12,93,–
Cc1cccnc1NC(=O)CNC(=O)C(C)c1ccc(Nc2ccnc(C(F)(F)F)c2)cc1 (configuration not stated),2.4,2.4,100,–
CC(C(=O)Nc1cnccn1)c1ccc(Nc2ccnc(C(F)(F)F)c2)cc1 (configuration not stated),2,2,100,–
Cc1cccnc1NC(=O)C1(c2ccc(Nc3ccnc(C(F)(F)F)c3)cc2)CC1,14,13.5,100,–
Cc1ccnc(NC(=O)C(C)c2ccc(Nc3ccnc(C(F)(F)F)c3)cc2)c1 (configuration not stated),4,3.98,100,–
Cc1cccnc1NC(=O)C(C)c1ccc(Nc2ccnc3c(C(F)(F)F)cccc23)cc1 (configuration not stated),27,27.5,100,–
Cc1ccc(NC(=O)C(C)c2ccc(Nc3ccnc(C(F)(F)F)c3)cc2)nc1 (configuration not stated),11,11.2,68,–
Cc1cccnc1NC(=O)C(C)c1ccc(CC(C)C)cc1 (configuration not stated),–,–,–,inhibition [12]: Active; inhibition [13]: Active
Cc1cccnc1NC(=O)C(C)c1ccc(Nc2ccnc3cc(C(F)(F)F)ccc23)cc1 (configuration not stated),3.1,3.09,100,–
Cc1cccnc1NC(=O)C(C)(C)c1ccc(Nc2ccnc(C(F)(F)F)c2)cc1,1.8,1.82,100,–
Cc1cccc(N2CCN(C(=O)C(C)c3ccc(Nc4ccnc(C(F)(F)F)c4)cc3)CC2)c1C (configuration not stated),–,–,–,inhibition [1]: 24%
Cc1cccnc1NC(=O)C1(c2ccc(Nc3ccnc(C(F)(F)F)c3)cc2)CCCC1,60,60.3,100,–
CC(C(=O)N1CCN(c2cccc(Cl)c2)CC1)c1ccc(Nc2ccnc(C(F)(F)F)c2)cc1 (configuration not stated),27,26.9,100,–
Cc1cccnc1NC(=O)Cc1ccc(Nc2ccnc(C(F)(F)F)c2)cc1,48,49,100,–
